In the M2OR odorant receptor database:
Residue numbers refer to the chain shown, from its start.

How the values were obtained:
Conditions in all cases: stereoisomer not certain
O5AP2 A105T = system: T1, O5AP2 A105T
T1 sequence (whole entry): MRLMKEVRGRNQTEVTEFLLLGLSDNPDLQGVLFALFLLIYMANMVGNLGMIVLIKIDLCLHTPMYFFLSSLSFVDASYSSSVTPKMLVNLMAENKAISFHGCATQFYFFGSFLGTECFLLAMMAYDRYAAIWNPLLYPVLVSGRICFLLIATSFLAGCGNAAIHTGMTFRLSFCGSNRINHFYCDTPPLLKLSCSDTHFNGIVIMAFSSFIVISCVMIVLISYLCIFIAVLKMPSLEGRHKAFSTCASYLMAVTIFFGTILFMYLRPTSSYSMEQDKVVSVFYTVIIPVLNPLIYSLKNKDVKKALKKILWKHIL
Procedure, shortened: (§1)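 Values were gathered from published papers (main text and supplementary material), with extra details requested from the original authors when needed, and checked for typos and inconsistencies. Each receptor–molecule pair is called responsive (active) if the original authors judged the measured signal statistically different from baseline, and non-responsive (inactive) otherwise. Assay methods varied by source, often transient mammalian cell-line luciferase assays. Recorded details include cell line, G-protein, co-transfected protein and tags.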

O5AU1 = system: T2, O5AU1
T2 sequence (whole entry): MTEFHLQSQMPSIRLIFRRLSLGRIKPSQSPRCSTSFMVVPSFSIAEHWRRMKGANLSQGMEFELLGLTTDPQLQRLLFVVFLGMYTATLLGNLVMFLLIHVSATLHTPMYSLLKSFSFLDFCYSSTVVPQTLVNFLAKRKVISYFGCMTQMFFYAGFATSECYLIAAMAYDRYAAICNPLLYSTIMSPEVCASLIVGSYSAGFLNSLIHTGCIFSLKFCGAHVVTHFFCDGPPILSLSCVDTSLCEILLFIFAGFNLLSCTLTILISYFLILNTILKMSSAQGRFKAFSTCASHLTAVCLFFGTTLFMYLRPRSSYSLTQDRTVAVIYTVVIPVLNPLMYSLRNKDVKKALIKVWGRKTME
Procedure, shortened: as §1

O5H14 = system: T3, O5H14
T3 sequence (whole entry): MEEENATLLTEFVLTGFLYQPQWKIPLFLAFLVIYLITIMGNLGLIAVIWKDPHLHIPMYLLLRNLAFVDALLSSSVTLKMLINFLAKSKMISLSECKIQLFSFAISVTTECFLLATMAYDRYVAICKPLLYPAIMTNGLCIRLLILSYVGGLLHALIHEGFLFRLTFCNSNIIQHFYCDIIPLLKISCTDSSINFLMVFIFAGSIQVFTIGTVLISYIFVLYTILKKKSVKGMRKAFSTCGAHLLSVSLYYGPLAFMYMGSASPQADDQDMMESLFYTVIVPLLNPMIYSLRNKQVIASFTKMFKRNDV
Procedure, shortened: as §1

O5H15 V108I S148T T167S = system: T4, O5H15 V108I S148T T167S
T4 sequence (whole entry): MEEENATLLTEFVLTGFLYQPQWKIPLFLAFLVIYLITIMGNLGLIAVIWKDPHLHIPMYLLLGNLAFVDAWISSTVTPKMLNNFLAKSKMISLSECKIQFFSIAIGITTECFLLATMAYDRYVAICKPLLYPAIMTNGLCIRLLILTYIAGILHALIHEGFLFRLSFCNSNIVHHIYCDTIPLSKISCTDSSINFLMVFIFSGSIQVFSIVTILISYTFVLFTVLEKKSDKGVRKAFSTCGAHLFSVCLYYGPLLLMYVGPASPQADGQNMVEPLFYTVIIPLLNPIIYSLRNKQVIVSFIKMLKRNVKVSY
Procedure, shortened: as §1

O6C65 T222A = system: T5, O6C65 T222A
T5 sequence (whole entry): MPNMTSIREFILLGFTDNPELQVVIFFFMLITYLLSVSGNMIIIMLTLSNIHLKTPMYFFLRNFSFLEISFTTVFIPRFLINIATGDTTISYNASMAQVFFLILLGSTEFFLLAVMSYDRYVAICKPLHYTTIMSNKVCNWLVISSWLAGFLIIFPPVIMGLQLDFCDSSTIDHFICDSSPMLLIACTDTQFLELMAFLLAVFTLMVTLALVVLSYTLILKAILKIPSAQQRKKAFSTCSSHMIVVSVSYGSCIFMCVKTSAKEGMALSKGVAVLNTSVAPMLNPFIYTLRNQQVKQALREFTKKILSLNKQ
Procedure, shortened: as §1

O6C70 L181P = system: T6, O6C70 L181P
T6 sequence (whole entry): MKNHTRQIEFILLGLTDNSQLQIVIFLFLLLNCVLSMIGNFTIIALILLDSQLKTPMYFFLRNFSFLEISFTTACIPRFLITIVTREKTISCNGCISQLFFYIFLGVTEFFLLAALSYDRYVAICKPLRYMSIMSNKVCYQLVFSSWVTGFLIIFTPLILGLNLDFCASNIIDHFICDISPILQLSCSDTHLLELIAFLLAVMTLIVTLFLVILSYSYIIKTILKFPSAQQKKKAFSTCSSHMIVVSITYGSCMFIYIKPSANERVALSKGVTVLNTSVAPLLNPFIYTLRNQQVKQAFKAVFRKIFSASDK
Procedure, shortened: as §1

O7E24 S193F P242S = system: T7, O7E24 S193F P242S
T7 sequence (whole entry): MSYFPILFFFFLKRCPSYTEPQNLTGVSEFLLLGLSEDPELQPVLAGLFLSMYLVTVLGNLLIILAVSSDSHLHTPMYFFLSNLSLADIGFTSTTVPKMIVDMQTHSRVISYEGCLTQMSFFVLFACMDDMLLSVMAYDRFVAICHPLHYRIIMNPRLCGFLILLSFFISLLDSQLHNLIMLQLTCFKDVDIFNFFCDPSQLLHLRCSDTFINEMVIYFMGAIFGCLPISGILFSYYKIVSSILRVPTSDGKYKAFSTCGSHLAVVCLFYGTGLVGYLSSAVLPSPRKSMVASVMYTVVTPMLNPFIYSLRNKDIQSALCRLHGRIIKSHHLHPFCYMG
Procedure, shortened: as §1

O7E24 = system: T8, O7E24
T8 sequence (whole entry): T7 sequence (whole entry) with F193S
Procedure, shortened: as §1

OR10A2 (Homo sapiens) = biological target: T9, OR10A2 (Homo sapiens) (UniProt Q9H208)
T9 sequence (whole entry): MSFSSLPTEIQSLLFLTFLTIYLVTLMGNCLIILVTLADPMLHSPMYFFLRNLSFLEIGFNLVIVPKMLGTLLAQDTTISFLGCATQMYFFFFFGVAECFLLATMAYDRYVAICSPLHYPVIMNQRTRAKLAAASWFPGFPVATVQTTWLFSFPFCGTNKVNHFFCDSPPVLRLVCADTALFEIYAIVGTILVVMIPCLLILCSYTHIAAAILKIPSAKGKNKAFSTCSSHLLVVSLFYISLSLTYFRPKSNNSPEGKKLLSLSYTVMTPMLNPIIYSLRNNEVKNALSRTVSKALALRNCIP
Procedure, shortened: as §1

OR10A3 (Homo sapiens) = biological target: T10, OR10A3 (Homo sapiens) (UniProt P58181)
T10 sequence (whole entry): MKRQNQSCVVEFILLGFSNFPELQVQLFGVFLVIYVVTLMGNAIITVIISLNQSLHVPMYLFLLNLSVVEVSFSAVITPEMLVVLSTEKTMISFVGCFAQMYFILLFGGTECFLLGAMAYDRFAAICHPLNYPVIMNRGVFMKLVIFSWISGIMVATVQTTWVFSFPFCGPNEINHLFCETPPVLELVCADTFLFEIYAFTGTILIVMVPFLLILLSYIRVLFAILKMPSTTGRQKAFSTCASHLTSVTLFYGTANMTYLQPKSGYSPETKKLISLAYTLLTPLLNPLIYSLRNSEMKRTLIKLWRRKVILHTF
Procedure, shortened: as §1

OR10A4 (Homo sapiens) = biological target: T11, OR10A4 (Homo sapiens) (UniProt Q9H209)
T11 sequence (whole entry): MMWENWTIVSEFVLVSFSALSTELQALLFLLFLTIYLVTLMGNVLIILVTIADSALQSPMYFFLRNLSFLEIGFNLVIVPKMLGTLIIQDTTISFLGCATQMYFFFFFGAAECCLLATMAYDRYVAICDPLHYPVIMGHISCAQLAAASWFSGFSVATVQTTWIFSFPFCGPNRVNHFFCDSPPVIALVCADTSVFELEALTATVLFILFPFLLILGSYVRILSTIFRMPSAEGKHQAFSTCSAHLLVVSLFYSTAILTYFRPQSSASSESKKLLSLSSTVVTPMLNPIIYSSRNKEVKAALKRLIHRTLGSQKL
Procedure, shortened: as §1

OR10A5 (Homo sapiens) = biological target: T12, OR10A5 (Homo sapiens) (UniProt Q9H207)
T12 sequence (whole entry): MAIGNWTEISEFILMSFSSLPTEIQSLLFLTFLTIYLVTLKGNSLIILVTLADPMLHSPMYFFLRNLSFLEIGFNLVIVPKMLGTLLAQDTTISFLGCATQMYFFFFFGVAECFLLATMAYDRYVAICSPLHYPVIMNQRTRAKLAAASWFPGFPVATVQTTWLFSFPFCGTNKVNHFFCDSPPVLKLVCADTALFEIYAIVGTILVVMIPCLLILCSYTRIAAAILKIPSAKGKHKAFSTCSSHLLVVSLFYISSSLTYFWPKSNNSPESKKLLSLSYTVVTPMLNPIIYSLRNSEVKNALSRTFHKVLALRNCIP
Procedure, shortened: as §1

OR10A6 (Homo sapiens) = biological target: T13, OR10A6 (Homo sapiens) (UniProt Q8NH74)
T13 sequence (whole entry): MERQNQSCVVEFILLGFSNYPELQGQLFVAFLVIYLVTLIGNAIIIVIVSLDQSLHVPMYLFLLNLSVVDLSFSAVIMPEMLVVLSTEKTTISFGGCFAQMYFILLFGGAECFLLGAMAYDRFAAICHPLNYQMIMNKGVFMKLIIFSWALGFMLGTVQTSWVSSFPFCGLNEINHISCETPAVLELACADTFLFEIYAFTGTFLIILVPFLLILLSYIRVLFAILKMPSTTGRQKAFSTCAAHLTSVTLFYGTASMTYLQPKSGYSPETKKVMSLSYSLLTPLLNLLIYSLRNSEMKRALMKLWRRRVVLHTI
Procedure, shortened: as §1

OR10A7 (Homo sapiens) = biological target: T14, OR10A7 (Homo sapiens) (UniProt Q8NGE5)
T14 sequence (whole entry): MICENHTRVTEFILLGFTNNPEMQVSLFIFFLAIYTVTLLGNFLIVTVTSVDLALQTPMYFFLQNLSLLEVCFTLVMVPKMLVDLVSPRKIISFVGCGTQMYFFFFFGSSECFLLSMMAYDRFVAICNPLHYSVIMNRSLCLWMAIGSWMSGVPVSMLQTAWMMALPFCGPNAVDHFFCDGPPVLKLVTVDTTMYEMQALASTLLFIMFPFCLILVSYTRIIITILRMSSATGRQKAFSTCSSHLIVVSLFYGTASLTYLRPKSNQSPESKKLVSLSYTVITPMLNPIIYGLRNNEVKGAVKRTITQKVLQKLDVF
Procedure, shortened: as §1

OR10AD1 (Homo sapiens) = biological target: T15, OR10AD1 (Homo sapiens) (UniProt Q8NGE0)
T15 sequence (whole entry): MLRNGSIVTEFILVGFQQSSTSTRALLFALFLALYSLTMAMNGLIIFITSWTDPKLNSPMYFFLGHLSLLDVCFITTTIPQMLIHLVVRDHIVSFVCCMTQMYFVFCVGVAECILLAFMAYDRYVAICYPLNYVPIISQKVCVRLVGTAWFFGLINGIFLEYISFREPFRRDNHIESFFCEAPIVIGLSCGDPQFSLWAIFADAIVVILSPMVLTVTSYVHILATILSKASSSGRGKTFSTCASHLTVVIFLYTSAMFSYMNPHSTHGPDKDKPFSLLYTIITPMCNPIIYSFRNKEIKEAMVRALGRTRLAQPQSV
Procedure, shortened: as §1

OR10AG1 (Homo sapiens) = biological target: T16, OR10AG1 (Homo sapiens) (UniProt Q8NH19)
T16 sequence (whole entry): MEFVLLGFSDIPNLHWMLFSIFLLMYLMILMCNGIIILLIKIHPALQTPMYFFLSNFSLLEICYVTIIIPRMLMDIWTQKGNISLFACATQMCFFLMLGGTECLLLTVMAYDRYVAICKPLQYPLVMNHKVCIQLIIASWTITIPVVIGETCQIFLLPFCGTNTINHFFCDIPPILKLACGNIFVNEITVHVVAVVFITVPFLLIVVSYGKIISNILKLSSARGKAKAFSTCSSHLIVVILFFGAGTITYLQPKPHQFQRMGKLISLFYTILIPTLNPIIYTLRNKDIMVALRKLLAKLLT
Procedure, shortened: as §1

OR10C1 (Homo sapiens) = biological target: T17, OR10C1 (Homo sapiens) (UniProt Q96KK4)
T17 sequence (whole entry): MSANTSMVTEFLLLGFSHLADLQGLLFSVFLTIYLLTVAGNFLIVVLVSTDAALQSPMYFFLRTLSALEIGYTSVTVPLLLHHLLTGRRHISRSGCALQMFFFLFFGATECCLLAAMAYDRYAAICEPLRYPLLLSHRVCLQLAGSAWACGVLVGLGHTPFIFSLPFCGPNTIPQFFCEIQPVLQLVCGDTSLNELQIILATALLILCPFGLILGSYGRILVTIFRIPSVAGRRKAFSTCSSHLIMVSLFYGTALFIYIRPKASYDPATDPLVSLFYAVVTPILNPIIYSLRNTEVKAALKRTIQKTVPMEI
Procedure, shortened: as §1

OR10D3 (Homo sapiens) = biological target: T18, OR10D3 (Homo sapiens) (UniProt Q8NH80)
T18 sequence (whole entry): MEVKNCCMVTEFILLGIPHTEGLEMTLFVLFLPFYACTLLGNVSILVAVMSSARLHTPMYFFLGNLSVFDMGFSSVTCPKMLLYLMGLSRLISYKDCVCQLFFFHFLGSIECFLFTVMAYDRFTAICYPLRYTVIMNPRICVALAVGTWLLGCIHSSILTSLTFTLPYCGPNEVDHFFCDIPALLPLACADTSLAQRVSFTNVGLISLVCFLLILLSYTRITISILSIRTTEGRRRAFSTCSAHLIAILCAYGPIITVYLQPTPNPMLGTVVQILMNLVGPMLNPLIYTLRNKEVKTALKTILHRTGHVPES
Procedure, shortened: as §1

Measured: odorant receptor agonist call

CCCCCCC=CCCC=O
inactive: all assays above
